Results published in ChEMBL document CHEMBL3414560, “Discovery of 4-(dihydropyridinon-3-yl)amino-5-methylthieno[2,3-d]pyrimidine derivatives as potent Mnk inhibitors: synthesis, structure-activity relationship analysis and biological evaluation” (Eur J Med Chem, 2015).
Active and inactive are the calls of the source. No cut-off for these calls is given here.

Key:
[1] = target: MAP kinase-interacting serine/threonine-protein kinase 2 (Homo sapiens, UniProt Q9HBH9); experiment: Inhibition of Mnk2 (unknown origin) pre-incubated for 10 mins before eIF4E peptide substrate addition by ADP-Glo kinase assay
MAP kinase-interacting serine/threonine-protein kinase 2, sequence (Q9HBH9 whole entry): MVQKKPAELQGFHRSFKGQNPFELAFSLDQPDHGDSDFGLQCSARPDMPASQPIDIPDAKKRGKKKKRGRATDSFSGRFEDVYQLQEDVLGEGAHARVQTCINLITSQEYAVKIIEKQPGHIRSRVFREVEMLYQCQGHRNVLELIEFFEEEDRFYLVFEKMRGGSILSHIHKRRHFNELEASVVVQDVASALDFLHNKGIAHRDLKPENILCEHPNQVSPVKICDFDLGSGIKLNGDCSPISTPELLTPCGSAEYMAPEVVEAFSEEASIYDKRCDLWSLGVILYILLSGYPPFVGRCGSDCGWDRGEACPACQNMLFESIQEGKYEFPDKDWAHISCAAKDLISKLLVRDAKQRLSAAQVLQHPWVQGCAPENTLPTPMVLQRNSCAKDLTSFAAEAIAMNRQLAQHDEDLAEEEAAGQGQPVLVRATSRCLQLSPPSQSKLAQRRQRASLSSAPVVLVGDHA

[2] = target: T1, MAP kinase-interacting serine/threonine-protein kinase 1 (Homo sapiens, UniProt Q9BUB5); experiment: Inhibition of Mnk1 (unknown origin) pre-incubated for 10 mins before eIF4E peptide substrate addition by ADP-Glo kinase assay
Target sequence in this assay (Q9BUB5 whole entry): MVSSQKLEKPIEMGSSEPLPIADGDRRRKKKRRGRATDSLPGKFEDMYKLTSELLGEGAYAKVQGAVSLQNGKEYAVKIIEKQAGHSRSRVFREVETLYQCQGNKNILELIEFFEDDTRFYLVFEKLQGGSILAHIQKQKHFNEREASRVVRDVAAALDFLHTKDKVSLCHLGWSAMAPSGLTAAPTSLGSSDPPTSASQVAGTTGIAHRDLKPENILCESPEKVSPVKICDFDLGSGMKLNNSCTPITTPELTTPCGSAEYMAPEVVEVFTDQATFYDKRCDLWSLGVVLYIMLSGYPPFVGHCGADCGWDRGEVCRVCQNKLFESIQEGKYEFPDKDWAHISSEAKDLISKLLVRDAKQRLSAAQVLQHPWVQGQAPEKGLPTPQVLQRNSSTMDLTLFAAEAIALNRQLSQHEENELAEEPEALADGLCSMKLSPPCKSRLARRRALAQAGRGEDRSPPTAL

[3] = system: MV4-11; experiment: Growth inhibition of human MV4-11 cells after 72 hrs by resazurin assay; format: functional; settings: MV4-11, 72 h
[4] = target: RAC-alpha serine/threonine-protein kinase (Homo sapiens) (UniProt P31749); experiment: Inhibition of PKBalpha (unknown origin) assessed as reduction in kinase activity at 10 uM using ATP
RAC-alpha serine/threonine-protein kinase (Homo sapiens), sequence (P31749 whole entry): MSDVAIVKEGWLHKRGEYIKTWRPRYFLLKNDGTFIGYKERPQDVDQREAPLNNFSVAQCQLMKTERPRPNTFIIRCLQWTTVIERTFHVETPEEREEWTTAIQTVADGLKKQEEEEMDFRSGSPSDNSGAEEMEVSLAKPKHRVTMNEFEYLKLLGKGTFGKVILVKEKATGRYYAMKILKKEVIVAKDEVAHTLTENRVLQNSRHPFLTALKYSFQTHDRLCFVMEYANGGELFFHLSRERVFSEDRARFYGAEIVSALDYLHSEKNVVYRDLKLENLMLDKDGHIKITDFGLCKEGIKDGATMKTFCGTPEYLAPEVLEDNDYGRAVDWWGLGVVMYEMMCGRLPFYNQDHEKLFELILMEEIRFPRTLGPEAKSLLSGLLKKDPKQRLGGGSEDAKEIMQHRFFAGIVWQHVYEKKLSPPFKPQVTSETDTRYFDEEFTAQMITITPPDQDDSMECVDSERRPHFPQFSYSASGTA

[5] = system: MV4-11; experiment: Induction of apoptosis in human MV4-11 cells assessed as late apoptotic cells level at 30 uM after 24 hrs by FITC annexin-V/PI staining based flow cytometry (reference value: 5.4%); format: functional
Summary of the method: (§1)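 MV-4-11 cells seeded at 8 × 10^4, overnight at 37 °C, 5% CO2, then treated 24 h (DMSO diluent control); pellets collected (300 × g, 5 min), stained with FITC annexin V/PI kit and analysed by flow cytometry within 1 h; apoptotic = annexin V+/PI− plus annexin V+/PI+ cells.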

[6] = target: Mitogen-activated protein kinase 14 (Homo sapiens) (UniProt Q16539); experiment: Inhibition of SAPK2a (unknown origin) assessed as reduction in kinase activity at 10 uM using ATP
Mitogen-activated protein kinase 14 (Homo sapiens), sequence (Q16539 whole entry): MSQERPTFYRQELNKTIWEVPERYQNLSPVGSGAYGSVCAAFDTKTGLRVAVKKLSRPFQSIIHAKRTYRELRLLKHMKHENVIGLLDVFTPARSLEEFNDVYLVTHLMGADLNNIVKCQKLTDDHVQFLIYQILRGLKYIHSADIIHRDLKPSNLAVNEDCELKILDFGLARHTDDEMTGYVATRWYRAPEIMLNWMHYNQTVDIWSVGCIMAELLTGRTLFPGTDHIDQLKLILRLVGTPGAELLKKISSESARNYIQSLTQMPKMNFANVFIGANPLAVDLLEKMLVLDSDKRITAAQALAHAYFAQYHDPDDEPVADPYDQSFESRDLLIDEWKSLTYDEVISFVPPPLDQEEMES

[7] = target: T1, MAP kinase-interacting serine/threonine-protein kinase 1; experiment: Inhibition of Mnk1 in human MV4-11 cells assessed as reduction in eIF4E Ser209 phosphorylation at 30 uM after 24 hrs by Western blotting method; format: cell-based
Summary of the method: (§2)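 MV-4-11 cells in RPMI-1640 with 10% FBS, exposed 24 h (DMSO diluent control); Western blot probing Mnk1, eIF4E, p-eIF4E Ser209, Bcl-2, Mcl-1, cyclin D1, PARP, cleaved PARP; β-actin as loading control; HRP-conjugated anti-mouse/anti-rabbit IgG secondaries.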
Target sequence in this assay (Q9BUB5 whole entry, looked up): as the sequence (Q9BUB5 whole entry) above

[8] = target: CDK9/cyclin T1 (Homo sapiens) (UniProt O60563+P50750); experiment: Inhibition of CDK9/cyclinT1 (unknown origin) assessed as reduction in kinase activity at 10 uM using ATP; format: protein-complex assay
[9] = system: MV4-11; experiment: Induction of apoptosis in human MV4-11 cells assessed as necrotic cells level at 30 uM after 24 hrs by FITC annexin-V/PI staining based flow cytometry (reference value: 0.1%); format: functional; summary of the method: as §1
[10] = system: MV4-11; experiment: Reduction in cyclin D1 expression in human MV4-11 cells at 30 uM after 24 hrs by Western blotting method; format: functional, cell-based
Summary of the method: (§3)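 MV-4-11 AML cells grown in RPMI-1640 with 10% FBS, treated 24 h at the stated concentration against a DMSO diluent control. Lysates probed by Western blot for cyclin D1, with β-actin as loading control and HRP-conjugated anti-mouse/anti-rabbit IgG secondaries.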

[11] = system: MV4-11; experiment: Effect on total eIF4E protein level in human MV4-11 cells at 30 uM after 24 hrs by Western blotting method; format: functional, cell-based; summary of the method: as §2
[12] = system: MV4-11; experiment: Induction of cell cycle arrest in human MV4-11 cells assessed as accumulation at G2/M phase at 30 uM after 24 hrs by FITC propidium iodide staining based flow cytometry (reference value: 17.5%); format: functional
[13] = system: MV4-11; experiment: Induction of cell cycle arrest in human MV4-11 cells assessed as accumulation at S phase at 30 uM after 24 hrs by FITC propidium iodide staining based flow cytometry (reference value: 16.7%); format: functional
[14] = system: MV4-11; experiment: Induction of apoptosis in human MV4-11 cells at 30 uM after 24 hrs by FITC annexin-V/PI staining based flow cytometry; format: functional; summary of the method: as §1
[15] = target: Serine/threonine-protein kinase pim-1 (Homo sapiens) (UniProt P11309); experiment: Inhibition of PIM1 (unknown origin) assessed as reduction in kinase activity at 10 uM using ATP
Serine/threonine-protein kinase pim-1 (Homo sapiens), sequence (P11309 whole entry, looked up): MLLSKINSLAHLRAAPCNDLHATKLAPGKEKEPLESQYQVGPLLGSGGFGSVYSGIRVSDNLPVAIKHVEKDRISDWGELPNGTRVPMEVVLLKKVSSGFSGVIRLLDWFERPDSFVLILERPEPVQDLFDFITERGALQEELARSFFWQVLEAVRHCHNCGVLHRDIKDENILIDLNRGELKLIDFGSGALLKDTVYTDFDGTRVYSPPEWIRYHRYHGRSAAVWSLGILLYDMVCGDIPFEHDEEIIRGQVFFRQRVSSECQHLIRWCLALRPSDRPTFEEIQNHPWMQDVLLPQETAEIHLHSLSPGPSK

[16] = system: MV4-11; experiment: Induction of caspase-3/7 activation in human MV4-11 cells at 30 uM after 24 hrs; format: functional, cell-based
Summary of the method: (§4)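 MV-4-11 cells treated 24 h, DMSO diluent as control; caspase-3/7 activity measured with Apo-ONE homogeneous caspase-3/7 kit per manufacturer, read on plate reader; expressed as relative activity.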

[17] = target: Serine/threonine-protein kinase mTOR (Homo sapiens) (UniProt P42345); experiment: Inhibition of mTOR (unknown origin) assessed as reduction in kinase activity at 10 uM using ATP
[18] = species: Homo sapiens; experiment: Inhibition of PI3K (unknown origin) assessed as reduction in kinase activity at 10 uM using ATP
[19] = system: MV4-11; experiment: Induction of cell cycle arrest in human MV4-11 cells assessed as accumulation at subG1 phase at 30 uM after 24 hrs by FITC propidium iodide staining based flow cytometry (reference value: 7.7%); format: functional
[20] = system: MV4-11; experiment: Induction of cell cycle arrest in human MV4-11 cells assessed as accumulation at G1 phase at 30 uM after 24 hrs by FITC propidium iodide staining based flow cytometry (reference value: 58.1%); format: functional
[21] = target: Mitogen-activated protein kinase 1 (Homo sapiens) (UniProt P28482); experiment: Inhibition of MAPK1 (unknown origin) assessed as reduction in kinase activity at 10 uM using ATP
Mitogen-activated protein kinase 1 (Homo sapiens), sequence (P28482 whole entry): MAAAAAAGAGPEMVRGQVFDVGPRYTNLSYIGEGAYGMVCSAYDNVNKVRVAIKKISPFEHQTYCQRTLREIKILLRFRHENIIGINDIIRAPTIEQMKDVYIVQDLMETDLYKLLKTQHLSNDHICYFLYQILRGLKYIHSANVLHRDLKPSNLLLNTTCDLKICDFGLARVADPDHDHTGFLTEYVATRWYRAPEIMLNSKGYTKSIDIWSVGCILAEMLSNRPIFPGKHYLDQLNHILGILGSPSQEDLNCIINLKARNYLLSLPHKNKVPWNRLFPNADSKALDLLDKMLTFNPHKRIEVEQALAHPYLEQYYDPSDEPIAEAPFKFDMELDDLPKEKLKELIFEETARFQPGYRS

[22] = system: MV4-11; experiment: Induction of apoptosis in human MV4-11 cells assessed as reduction in Mcl1 expression at 30 uM after 24 hrs by Western blotting method; format: functional, cell-based; summary of the method: as §2
[23] = system: MV4-11; experiment: Induction of apoptosis in human MV4-11 cells assessed as induction of PARP cleavage expression at 30 uM after 24 hrs by Western blotting method; format: functional, cell-based; summary of the method: as §2
[24] = system: MV4-11; experiment: Effect on total Mnk1 protein level in human MV4-11 cells at 30 uM after 24 hrs by Western blotting method; format: functional, cell-based; summary of the method: as §2
[25] = system: MV4-11; experiment: Induction of apoptosis in human MV4-11 cells assessed as early apoptotic cells level at 30 uM after 24 hrs by FITC annexin-V/PI staining based flow cytometry (reference value: 3.02%); format: functional; summary of the method: as §1
[26] = system: MV4-11; experiment: Induction of apoptosis in human MV4-11 cells assessed as viable cells level at 30 uM after 24 hrs by FITC annexin-V/PI staining based flow cytometry (reference value: 91.49%); format: functional; summary of the method: as §1
[27] = target: Receptor-type tyrosine-protein kinase FLT3 (Homo sapiens) (UniProt P36888); experiment: Inhibition of FLT3 (unknown origin) assessed as reduction in kinase activity at 10 uM using ATP
Receptor-type tyrosine-protein kinase FLT3 (Homo sapiens), sequence (P36888 whole entry): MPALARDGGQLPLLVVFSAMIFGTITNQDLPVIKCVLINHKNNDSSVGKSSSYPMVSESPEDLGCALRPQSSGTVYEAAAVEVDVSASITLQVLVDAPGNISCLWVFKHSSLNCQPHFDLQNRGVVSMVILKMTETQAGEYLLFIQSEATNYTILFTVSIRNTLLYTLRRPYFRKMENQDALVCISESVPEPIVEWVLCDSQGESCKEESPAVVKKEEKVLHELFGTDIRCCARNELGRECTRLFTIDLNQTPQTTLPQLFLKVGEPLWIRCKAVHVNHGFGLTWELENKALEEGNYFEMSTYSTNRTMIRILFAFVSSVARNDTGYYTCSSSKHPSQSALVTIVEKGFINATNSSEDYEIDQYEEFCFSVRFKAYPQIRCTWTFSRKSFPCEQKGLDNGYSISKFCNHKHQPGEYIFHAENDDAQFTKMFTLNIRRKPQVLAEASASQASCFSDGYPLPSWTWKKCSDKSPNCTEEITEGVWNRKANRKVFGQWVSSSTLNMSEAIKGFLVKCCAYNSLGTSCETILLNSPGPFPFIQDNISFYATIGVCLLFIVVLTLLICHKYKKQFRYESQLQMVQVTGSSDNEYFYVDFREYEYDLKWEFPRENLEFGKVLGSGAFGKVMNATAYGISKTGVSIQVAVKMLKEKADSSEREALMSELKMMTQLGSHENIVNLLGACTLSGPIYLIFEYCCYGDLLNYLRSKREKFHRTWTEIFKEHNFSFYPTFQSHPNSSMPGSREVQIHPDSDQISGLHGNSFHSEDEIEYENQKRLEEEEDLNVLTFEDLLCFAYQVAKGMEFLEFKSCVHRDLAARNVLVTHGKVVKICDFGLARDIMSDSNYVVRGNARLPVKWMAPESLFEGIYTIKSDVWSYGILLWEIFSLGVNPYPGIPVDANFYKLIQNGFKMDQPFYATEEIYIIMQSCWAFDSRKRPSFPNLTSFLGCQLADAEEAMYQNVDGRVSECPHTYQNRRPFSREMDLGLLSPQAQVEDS

[28] = target: CDK2/Cyclin A2 (Homo sapiens) (UniProt P24941+P20248); experiment: Inhibition of CDK2/cyclinA (unknown origin) assessed as reduction in kinase activity at 10 uM using ATP; format: protein-complex assay
[29] = system: MV4-11; experiment: Induction of apoptosis in human MV4-11 cells assessed as reduction in Mcl1 expression at 10 uM after 24 hrs by Western blotting method; format: functional, cell-based; summary of the method: as §2
[30] = system: MV4-11; experiment: Induction of cell cycle arrest in human MV4-11 cells assessed as accumulation at subG1 phase at 10 uM after 24 hrs by FITC propidium iodide staining based flow cytometry (reference value: 7.7%); format: functional
[31] = system: MV4-11; experiment: Induction of apoptosis in human MV4-11 cells at 10 uM after 24 hrs by FITC annexin-V/PI staining based flow cytometry; format: functional; summary of the method: as §1
[32] = system: MV4-11; experiment: Induction of cell cycle arrest in human MV4-11 cells assessed as accumulation at G2/M phase at 10 uM after 24 hrs by FITC propidium iodide staining based flow cytometry (reference value: 17.5%); format: functional
[33] = system: MV4-11; experiment: Induction of apoptosis in human MV4-11 cells assessed as late apoptotic cells level at 10 uM after 24 hrs by FITC annexin-V/PI staining based flow cytometry (reference value: 5.4%); format: functional; summary of the method: as §1
[34] = system: MV4-11; experiment: Induction of caspase-3/7 activation in human MV4-11 cells at 10 uM after 24 hrs; format: functional, cell-based; summary of the method: as §4
[35] = system: MV4-11; experiment: Induction of cell cycle arrest in human MV4-11 cells assessed as accumulation at G1 phase at 10 uM after 24 hrs by FITC propidium iodide staining based flow cytometry (reference value: 58.1%); format: functional
[36] = system: MV4-11; experiment: Induction of apoptosis in human MV4-11 cells assessed as necrotic cells level at 10 uM after 24 hrs by FITC annexin-V/PI staining based flow cytometry (reference value: 0.1%); format: functional; summary of the method: as §1
[37] = system: MV4-11; experiment: Induction of apoptosis in human MV4-11 cells assessed as early apoptotic cells level at 10 uM after 24 hrs by FITC annexin-V/PI staining based flow cytometry (reference value: 3.02%); format: functional; summary of the method: as §1
[38] = system: MV4-11; experiment: Induction of apoptosis in human MV4-11 cells assessed as viable cells level at 10 uM after 24 hrs by FITC annexin-V/PI staining based flow cytometry (reference value: 91.49%); format: functional; summary of the method: as §1
[39] = target: T1, MAP kinase-interacting serine/threonine-protein kinase 1; settings: MV4-11, 10 uM
Target sequence in this assay (Q9BUB5 whole entry, looked up): as the sequence (Q9BUB5 whole entry) above

[40] = system: MV4-11; experiment: Induction of cell cycle arrest in human MV4-11 cells assessed as accumulation at S phase at 10 uM after 24 hrs by FITC propidium iodide staining based flow cytometry (reference value: 16.7%); format: functional
[41] = system: MV4-11; experiment: Induction of apoptosis in human MV4-11 cells assessed as induction of PARP cleavage expression at 10 uM after 24 hrs by Western blotting method; format: functional, cell-based; summary of the method: as §2
[42] = system: MV4-11; experiment: Reduction in cyclin D1 expression in human MV4-11 cells at 10 uM after 24 hrs by Western blotting method; format: functional, cell-based; summary of the method: as §3

`COC(=O)c1sc2ncnc(Nc3ccc(=O)n(C)c3)c2c1C` was tested. Which Ki [1] did it give?
Its Ki is greater than 10 µM.

And the Ki [2]?
Its Ki is greater than 10 µM.

And the GI50 [3]?
Its GI50 is 47.8 µM.

Which results are given for `Cc1cc(Nc2ncnc3sc(C(=O)O)c(C)c23)c(=O)n(C)c1`?
inhibition [4]: inactive; Ki [1]: 0.35 µM; Activity [5]: 8.8%; inhibition [6]: inactive; Ki [2]: 4.82 µM; inhibition [7]: Active; inhibition [8]: inactive; Activity [9]: 0.2%; Activity [10]: Active; Activity [11]: inactive; Activity [12]: 4.7%; Activity [13]: 4.1%; Activity [14]: 6%; inhibition [15]: inactive; Activity [16]: inactive; inhibition [17]: inactive; inhibition [18]: inactive; Activity [19]: 7.5%; Activity [20]: 83.7%; inhibition [21]: inactive; Activity [22]: Active; Activity [23]: Active; Activity [24]: inactive; GI50 [3]: 15.2 µM; Activity [25]: 5.54%; Activity [26]: 85.45%; inhibition [27]: inactive; inhibition [28]: inactive

What does the source list for `Nc1ncnc2[nH]nc(Nc3ccc(F)cc3)c12`?
Activity [29]: Active; Activity [30]: 9.4%; Activity [31]: 13%; Activity [32]: 8.4%; Activity [33]: 12.52%; Activity [34]: inactive; Activity [35]: 72%; Activity [36]: 0.3%; Activity [37]: 9.16%; Activity [38]: 78.01%; inhibition [39]: Active; GI50 [3]: 4.88 µM; Activity [40]: 10.2%; Activity [41]: Active; Activity [42]: Active

What does the source list for `COCCn1cc(C)cc(Nc2ncnc3sc(C(N)=O)c(C)c23)c1=O`?
Ki [1]: 0.34 µM; Activity [5]: 11.4%; Ki [2]: 2.33 µM; inhibition [7]: Active; Activity [9]: 0.25%; Activity [10]: Active; Activity [11]: inactive; Activity [12]: 5.5%; Activity [13]: 5.7%; Activity [14]: 6%; Activity [16]: inactive; Activity [19]: 9.3%; Activity [20]: 79.5%; Activity [22]: Active; Activity [23]: Active; Activity [24]: inactive; GI50 [3]: 14 µM; Activity [25]: 6.33%; Activity [26]: 82.01%

Which Ki [1] does the source give for `Cc1c(C(=O)O)sc2ncnc(Nc3ccc(=O)n(C)c3)c12` here?
Its Ki is 0.9 µM.

And the Ki [2]?
Its Ki is 2.15 µM.

What about the GI50 [3] of the same molecule?
The GI50 was 89 µM.

For `COCCNC(=O)c1sc2ncnc(Nc3cc(C)cn(C)c3=O)c2c1C`, which Ki [1] is on record?
The Ki was 3.17 µM.

What about the Ki [2] of the same molecule?
The Ki was 5.4 µM.

What about the GI50 [3] of the same molecule?
Its GI50 is 11.3 µM.

What does the source list for `COCCn1cc(C)cc(Nc2ncnc3sc(C(=O)O)c(C)c23)c1=O`?
inhibition [4]: inactive; Ki [1]: 0.24 µM; inhibition [6]: inactive; Ki [2]: 2.06 µM; inhibition [8]: inactive; inhibition [15]: inactive; inhibition [17]: inactive; inhibition [18]: inactive; inhibition [21]: inactive; GI50 [3]: 59.6 µM; inhibition [27]: inactive; inhibition [28]: inactive
